From PubChem BioAssay
This is a sample that favours compounds with a hit; in the whole collection about 2.3% have one here.
MC4R ag barr – activates human MC4R beta-arrestin recruitment. U2OS MC4R beta-arrestin complementation, luminescence; percent of melanotan II response, DMSO zero. activation, % at 8.9 µM. 360,000 tested, 0.98% active;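 active = activation above a per-plate cutoff, the mean activation of sample wells on that plate plus 3 SD, cut at about 8% in these data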
Target sequence (P32245 whole entry, looked up): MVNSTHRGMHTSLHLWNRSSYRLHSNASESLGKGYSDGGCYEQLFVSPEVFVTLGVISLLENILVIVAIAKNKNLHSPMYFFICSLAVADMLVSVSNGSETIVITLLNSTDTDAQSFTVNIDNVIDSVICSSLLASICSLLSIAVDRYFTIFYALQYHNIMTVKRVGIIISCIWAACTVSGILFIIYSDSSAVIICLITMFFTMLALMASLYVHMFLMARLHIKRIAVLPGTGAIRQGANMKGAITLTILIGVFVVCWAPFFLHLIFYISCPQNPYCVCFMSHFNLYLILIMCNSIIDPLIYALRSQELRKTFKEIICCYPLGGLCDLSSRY
MC4R antag cAMP – human MC4R antagonism in cAMP assay | MC4R-expressing cells, MTII-stimulated cAMP, LANCE TR-FRET | inhibition, % at 6.5 µM | AID 540295 | 360,000 tested, 0.48% active;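 active = inhibition above its plate's cutoff, the mean of tested wells on that plate plus 3 SD, cut at about 29% in these data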
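material = U2OS cells stably expressing human melanocortin 4 receptor (MC4R) | also added = Melanotan II challenge | dosing = single nominal compound dose of 6.5 µM | detection = TR-FRET with Eu-cAMP and labeled anti-cAMP, 671 nm | replication = singlicate | timing = compound 30 min, challenge 1 h, detection 1 h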
bovine MsrA act – activates bovine MsrA enzyme; purified bovine MsrA, absorbance read-out; activation, % at 10.6 µM; 360,000 tested, 0.3% active; AID 602163; in the data active = activation above about 7.5%
MsrA inhibitor – inhibitors of bovine MsrA. purified bovine MsrA, absorbance read-out. inhibition, % at 15.5 µM. 360,000 tested, 0.75% active; in the data active = inhibition above about 4.5%
MsrA activ conf – confirmation of bovine methionine sulfoxide reductase A activators; AID 602270; activation, % at 10.6 µM; 1,000 tested, 12% active; purified bovine MsrA, absorbance read-out; shares compounds with bovine MsrA act; in the data active = activation above about 4%;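 also: enzyme coupled to thioredoxin and thioredoxin reductase with NADPH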
Numbers stand for hits; n = inactive; x = no result shown.

SMILES	MC4R ag barr	MC4R antag cAMP	bovine MsrA act	MsrA inhibitor	MsrA activ conf
Cc1cc(-n2c(SCC(=O)Nc3ccc(F)c(F)c3)nc3n[nH]c(C)c3c2=N)ccc1Cl	n	n	n	n	x
COc1cccc(CNC(=O)c2cc3c(C)nc4ccccc4c3o2)c1	n	n	n	n	x
COc1ccc(NC2=NC(=S)N(c3ccccc3C)C23CCCCC3)cc1	n	n	n	n	x
Cc1c(NC(=O)Cn2[nH]c(=O)c3ccccc3c2=O)c(=O)n(-c2ccccc2)n1C	n	n	23	n	n
O=C(N1CCOCC1)N1CCN(C(=O)N(c2ccccc2)c2ccccc2)CC1	n	n	7.9	n	n
CCOC(=O)CC(NC(=O)c1cccc2c1C(=O)N(Cc1cccnc1)C2)c1ccc(OCC)c(OC)c1 (stereo unspecified)	n	n	8.6	n	n
COc1cc(C(=O)NCC(C)(C)CNC(=O)c2cc(OC)c(OC)c(OC)c2)cc(OC)c1OC	n	n	n	n	x
CCN(CC)C1=N/C(=C\c2ccc(OC)cc2)C(=O)N1c1ccccc1	n	n	20	n	n
COc1cccc(-c2nc(N3CCC(C)CC3)c3ccccc3n2)c1O	n	n	8.2	n	n
Cc1csc(N(C(=O)Cc2ccccc2F)c2ccccc2)n1	n	n	n	n	x
O=C(NCC1COc2ccccc2O1)C1CCC(CNc2c(N3CCCCC3)c(=O)c2=O)CC1 (stereo unspecified)	n	n	8.9	n	n
O=C(CC1C(=O)NCCN1Cc1ccc(F)cc1Cl)NCc1ccon1 (stereo unspecified)	n	n	n	n	x
Oc1cccc2oc(=S)[nH]c12	n	n	12	n	n
CCS(=O)(=O)Nc1cccc(-c2cn3c(n2)SCC3)c1	n	n	7.7	n	n
c1ccc2[nH]c3cc4ncnc4cc3nc2c1	n	n	18.2	n	14.8
CCOC(=O)C(C)Oc1cccc2c(=O)n(CC(=O)Nc3cccc(OC)c3)ccc12 (stereo unspecified)	n	n	8.4	n	n
O=C(CCc1ccc(O)cc1)c1c(O)cc(O)cc1O	n	n	n	n	x
CCCCC(=O)NNC(=S)NC(=O)c1cccc([N+](=O)[O-])c1	n	n	11.4	n	n
COc1ccc(Cc2c(-c3ccc(OC)c(OC)c3)nc3ccc(C)cn23)c(C)c1	x	x	13	n	n
CCOC(=O)c1c(NC(=O)c2ccccc2C)sc2c1CC(C)(C)OC2	n	n	n	n	x
CC(C)c1ccc(C(=O)CSc2ncn[nH]2)cc1	n	n	14	n	n
Cc1ccc(OCc2n[nH]c(=S)n2C2CCCCC2)cc1	n	n	n	n	x
O=C(O)c1ccc(N=Cc2c(O)ccc3oc4c(c23)CCCC4)cc1	n	n	n	n	x
CCOC(=O)c1c(C)nc2ccc(Cl)cc2c1-c1ccccc1	n	n	n	n	x
O=C(Nc1ccc(S(=O)(=O)Nc2ccccc2)cc1)C1COc2ccccc2O1 (stereo unspecified)	n	n	n	n	x
SMILES	MC4R ag barr	MC4R antag cAMP	bovine MsrA act	MsrA inhibitor	MsrA activ conf
Cc1cccc(NC(=S)NNC(=O)Cc2ccccc2)c1	n	n	n	n	x
Cc1cccc(OC(=O)n2c(=S)oc3cc(Cl)ccc32)c1	n	n	9.8	n	n
CCN(CC(=O)NCc1ccc(Cl)cc1)C(=O)c1ccc(C#N)cc1	n	n	15.6	n	n
COc1ccccc1CNC(=O)CCCn1nc(C)c2c(C)n(-c3ccccc3)nc2c1=O	n	n	11.7	n	n
Cc1cccc(C(=O)N2CCCC(N3CCN(c4cccc(Cl)c4)CC3)C2)n1 (stereo unspecified)	n	n	17	n	n
Cc1ccc(C(=O)CSc2nnc(-c3ccc4[nH]c(C)c(C)c4c3)o2)cc1C	n	n	n	n	x
Cc1cc(C(=O)N/N=C/c2cc(Br)ccc2OC(=O)c2ccccc2Cl)n[nH]1	n	n	n	n	x
CN1C[C@@H]2[C@@H]3C(=O)N(Cc4ccccc4)C(=O)[C@@H]3[C@](Cc3ccccc3)(C1=O)N2C(=O)c1ccc(C(C)(C)C)cc1	n	n	8.8	n	n
CCN(CC(=O)NCc1ccc(F)cc1)C(=O)c1ccc(Cl)cc1	n	n	n	n	x
CC(C)(C)c1ccc(-c2c(C#N)c(N)nc3c2CCCC3)s1	n	n	n	n	x
COc1ccc(/C=C/C(=O)N2CCN(c3ccccc3)CC2)cc1S(=O)(=O)N1CCOCC1	n	n	8.8	n	n
O=C(COC(=O)/C=C/c1nc2ccccc2s1)Nc1cccc(Cl)c1Cl	n	n	n	n	x
CCOC(=O)c1sc(=NC(=O)c2ccc(C)cc2)n(C)c1C	n	n	n	n	x
O=C1CN(C(=O)COC(=O)c2ccc([N+](=O)[O-])s2)c2ccccc2N1	n	n	41.1	x	20.5
C=CCn1cccc(C(=O)Nc2ccc(Cl)cc2)c1=O	n	n	7.8	n	n
CCOc1ccccc1CNC(=O)c1cc2oc3ccccc3c2n1CC	n	n	8.1	n	n
